Compounds with a hit are over-represented: about 2.1% of the library has one in this group of screens.
hiPSC survival – enhancers of human iPSC single-cell survival. survival enhancement, % at 20 µM. hiPSC single-cell survival, ATPlite luminescence; 100% = ROCK inhibitor wells, 0% = DMSO. actives 0.044% (n = 360,000); in the data active means survival enhancement above about 18%;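 further: cells exposed to compounds for 16 hours before the ATP read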
CRFR2-BP ag – agonists of human CRF-binding protein/CRF-R2 receptor complex; HEK293 CRF-R2/CRF-BP, calcium dye fluorescence (FLIPR); percent of saturating CRF peptide response; activation, % at 13.2 µM; actives 0.46% (n = 350,000); AID 588473;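 active means activation of at least 50%, plus an integration ratio under a set limit after plate pattern correction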;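 further: plate controls were neutral control wells without compound for no effect and CRF at EC100 for full effect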
UCH37 inh – human UCH37 deubiquitinating enzyme inhibition. Q9Y5K5. purified proteasome/UCH37, Ub-AMC cleavage fluorescence. inhibition, % (test concentration not listed). actives 0.33% (n = 330,000). AID 588478;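 active means mean inhibition over replicate wells above about 20%, limit read from the data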;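 further: 0% = compound-free wells with enzyme and 100% = wells lacking proteasome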
Target sequence (Q9Y5K5 whole entry, looked up): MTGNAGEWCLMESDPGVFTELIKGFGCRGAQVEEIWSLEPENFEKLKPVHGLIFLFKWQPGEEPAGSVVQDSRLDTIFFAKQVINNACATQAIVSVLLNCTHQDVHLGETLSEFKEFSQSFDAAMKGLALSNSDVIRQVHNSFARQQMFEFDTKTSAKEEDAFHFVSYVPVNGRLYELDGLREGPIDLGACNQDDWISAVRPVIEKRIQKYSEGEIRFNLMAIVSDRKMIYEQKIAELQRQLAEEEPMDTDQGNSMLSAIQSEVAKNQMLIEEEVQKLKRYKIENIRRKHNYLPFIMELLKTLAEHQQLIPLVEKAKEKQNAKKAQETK
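Signal – fluorescence, ex 355 nm, em 460 nm · System – Proteasome-bound UCH37 · Input – 0.15 nM proteasome as dispensed · Timing – 30 min preincubation with enzyme, 25 min cleavage at room temperature · Read-out basis – percent inhibition of cleavage signal versus uninhibited and no-proteasome wells · Medium – Tris-HCl pH 7.4 with ATP-MgCl2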
MIN6 prolif – MIN6 beta-cell proliferation induction. MIN6 cells proliferation, ATPlite luminescence, 48 h; cells starved in 0.2% serum; 100% = growth in 10% serum. proliferation, % at 10 µM. actives 0.29% (n = 330,000). AID 2380;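 active means compounds whose signal lies at least 3.5 SD above the mean of all wells on their plate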;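 further: 0% = DMSO-treated cells in low-serum medium and 100% = 10% serum control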
H9c2 protect – protects H9c2 cardiomyocytes from peroxide injury. H2O2 injury protection, ATPLite, 2 h. protection from H2O2 cell death, % at 20 µM. actives 0.63% (n = 360,000). AID 588492;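 active means compounds giving at least 50% protection of heart cells from peroxide-induced death in the single-dose screen, raw or plate-pattern-corrected value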;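 further: 0% = DMSO wells with peroxide and 100% = DMSO wells without peroxide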
CRFBP-R2 block – antagonists of CRF-binding protein/CRF-R2 receptor complex; HEK293 CRF-R2/CRF-BP, CRF-induced calcium fluorescence; inhibition, % at 11.8 µM; actives 0.59% (n = 350,000); AID 588475;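 active means inhibition of the ligand-induced calcium signal above about 50% at the single tested concentration, limit read from the data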
Numbers without * were called inactive; / = no result shown.

SMILES	hiPSC survival	CRFR2-BP ag	UCH37 inh	MIN6 prolif	H9c2 protect	CRFBP-R2 block
NC(=NOC(=O)c1ccccc1Br)c1ccc([N+](=O)[O-])cc1	/	/	5	/	/	/
CC(/C=C1\SC(=S)N(NS(=O)(=O)c2ccccc2)C1=O)=C\c1ccccc1	0	-2	9	-6	-1	93*
O=[N+]([O-])c1cccc(/C=N/NC2=NCCCCC2)c1	0	-2	/	-2	2	52*
CCOC(=O)C1=NN(C(=O)c2ccccc2)C(O)(c2ccc(C)cc2)C1 (stereo not drawn)	1	105*	1	0	6	-4
CCCCNC(=O)CCc1nc2cccnc2n1Cc1ccc(OC)cc1	4	-2	-2	-3	3	69*
Cc1cc(C)c(C(=O)CC(=O)c2ccccc2Cl)c(O)c1	0	-2	4	-4	51*	8
CC1Sc2ccc(S(=O)(=O)N3CCC(C(=O)NCCc4ccccc4)CC3)cc2NC1=O (stereo not drawn)	0	1	4	-1	-3	-2
CC(C)Nc1nc(-c2ccccc2)nc(-n2ccnc2)n1	-1	1	1	1	12	8
COc1ccccc1/C=C/C(=O)NCC(=O)NN=Cc1ccccc1	/	/	-4	/	/	/
O=C(NCCCN1CCCCCC1)C1CC(=O)N(CCc2ccccc2)C1 (stereo not drawn)	19*	3	1	-5	0	11
COc1ccc(OC)c(C=NNC(=O)CCc2c(C)n[nH]c2C)c1	/	/	-495	/	/	/
CC(CC(=O)Nc1ccc(N(C)C)cc1)=NNC(=O)c1ccc(C(C)(C)C)cc1	/	/	4	/	/	/
N#CC1=C(N)SC(N)=C(C#N)C1CCc1ccccc1	2	103*	0	-6	-10	-41
Cc1nn(-c2cccc(Cl)c2)c(Cl)c1C=NNC(=O)c1cccs1	/	/	0	/	/	/
COc1cccc(-c2cc(NC=O)c3ncc(-c4ccc(OC)c(OC)c4)n3c2)c1	3	/	/	/	49	/
NC(=O)c1ccccc1N=Cc1cccnc1	0	0	-220	0	47	5
CC(=O)N1CCN(S(=O)(=O)c2cccc(C(=O)NCc3ccc(F)cc3)c2)CC1	-2	2	0	2	-7	89*
COc1ccc(NC(=O)N(C)[C@H]2C[C@H]3c4[nH]c5ccc(-c6ccc7c(c6)OCO7)cc5c4CCN3C[C@H]2[C@H](C)O)cc1	-1	9	/	/	54*	-4
COc1ccc2c(c1)c1ccc3c(c1n2C)C(=O)C=CC3=O	28*	-1	-28	-6	-22	35
N#Cc1ccc(CSC2=NCCN2)cc1	3	-1	11	3	-4	104*
CC(=O)Nc1cc(-c2ccc(F)cc2)cn2c(-c3ccc(F)cc3)cnc12	0	/	/	/	2	/
CC(=C/c1ccccc1)/C=N/n1c(-c2ccncc2)n[nH]c1=S	5	0	/	15*	-4	-59
NC(=O)c1nsc(C(=O)N(c2cccc(F)c2)C(C(=O)NC2CCCC2)c2ccc(O)cc2)c1N (stereo not drawn)	-1	0	-115	-1	20	16
C=CCC[C@H](Cc1ccc(F)cc1)C(=O)OC[C@@H](Cc1c[nH]c2ccccc12)NC(=O)[C@@H](CC=C)CC(=O)NCCO	-2	1	2	-6	68*	1
CCn1c2ccc(Cl)cc2c2nc3ccccc3nc21	/	3	-16	3	/	-6
SMILES	hiPSC survival	CRFR2-BP ag	UCH37 inh	MIN6 prolif	H9c2 protect	CRFBP-R2 block
CCNC(=S)NN=C(C)c1ccc2c(c1)OCCO2	/	/	5	/	/	/
COc1ccc(C=NNc2snc(SC)c2C#N)cc1OC	/	/	-7	/	/	/
NS(=O)(=O)c1ccc(NC(=O)CSc2nnc(C3CC3)n2C2CC2)cc1	0	-1	2	0	4	10
Cc1cc(C=NNc2ccc([N+](=O)[O-])cn2)c(C)n1-c1ccc(C(=O)O)cc1	/	/	11	/	/	/
O=[N+]([O-])c1ccc(Cl)c(C=Nn2c(-c3ccncc3)n[nH]c2=S)c1	/	/	4	/	/	/
COc1ccc(C(C)=NNC(=O)c2cccc(S(=O)(=O)N3CCCC3)c2)cc1	-2	-1	3	-1	3	0
Cc1nnc(SCc2nnc(-c3ccccc3Br)o2)n1-c1ccccc1	-2	1	3	-3	2	0
COc1cccc(NC(=O)CSc2nc(C3CC3)nc3ccccc23)c1	0	0	5	0	-4	7
COc1ccc(-c2cc(C(=O)N(C)Cc3ccccc3F)c3ccccc3n2)cc1OC	1	-1	-130	0	66*	-6
CCn1nc(-c2ccccc2)c2nc3ccccc3nc21	-2	160*	-40	-2	-11	-188
CCN(CC)S(=O)(=O)c1ccc(Nc2nc3ccccc3n3nnnc23)cc1	-2	3	-20	-1	83*	-19
CCOc1cc(C=NNc2nnc(C)n2N)ccc1O	/	/	6	/	/	/
CCN(CC)S(=O)(=O)c1ccc(N2CCCC2)c(NC(=O)C2=COCCO2)c1	-1	3	6	-4	-3	6
O=C(Nc1nc(-c2ccccn2)cs1)c1cccc(S(=O)(=O)N2CCOCC2)c1	-4	2	/	-6	76*	-8
O=C(c1ccccc1)N(c1ccccc1)C1C=CS(=O)(=O)C1 (stereo not drawn)	-1	2	-3	-3	12	-1
COc1cccc(C=NNC(=S)Nc2cccc(S(=O)(=O)N(C)C)c2)c1	/	/	0	/	/	/
Cc1ccc(N2C(=O)C3C(C(=O)c4ccccc4)=NN(c4ccccc4)C3C2=O)cc1 (stereo not drawn)	1	90*	0	1	9	-86
CN1CCc2c(sc(NC(=O)c3ccc(S(=O)(=O)N4CCCCCC4)cc3)c2C(N)=O)C1	2	127*	/	-4	1	-146
Nc1c(C(=O)c2ccccc2)sc2nsc(SCCN3CCCC3)c12	0	102*	10	-4	-8	-80
CCCCCCn1c(=O)[nH]c2nc3cc(N)c(C)cc3nc2c1=O	-3	325*	10	/	21	-228
CC(/C=N/NC(=O)c1cccs1)=C\c1ccco1	1	3	/	-2	1	15
COc1ccc(CC(=O)N/N=C(\C)c2ccc(Br)s2)cc1	0	-1	/	-3	-5	83*
O=C1NCCCC1C(=O)NN=Cc1ccccc1 (stereo not drawn)	/	/	4	/	/	/
Cc1nc2cc(NC(=O)N3CCN(c4ccccn4)CC3)ccc2o1	2	2	-2	-3	0	-32
CC(=NNC(N)=S)C1C2C3CC4C5CC(C42)C1C53 (stereo not drawn)	/	/	2	/	/	/
SMILES	hiPSC survival	CRFR2-BP ag	UCH37 inh	MIN6 prolif	H9c2 protect	CRFBP-R2 block
COc1ccc([N+](=O)[O-])cc1NS(=O)(=O)c1ccc(C)cc1	0	-3	4	3	6	21
Cn1c(=O)c2c(ncn2CC(=O)NCc2cccnc2)n(C)c1=O	26*	-1	2	0	1	6
CC1CCCC(C)N1C(=O)CSc1nc(N)c(-c2ccccc2)c(=O)[nH]1 (stereo not drawn)	-1	-1	2	-3	4	-7
O=c1c2ccccc2nc(COc2ccccc2)n1N=Cc1ccco1	/	/	7	/	/	/
CCC(=O)/C=C1/Sc2ccccc2N1CC	-2	-2	22*	-4	-20	-8
O=C(O)c1cc(NN=C/C(Cl)=C/c2ccccc2)ccc1Cl	/	/	10	/	/	/
CON=C(c1nonc1N)N1CCN(c2ccc([N+](=O)[O-])cc2)CC1	/	/	3	/	/	/
O=C(CNC(=O)c1ccccc1)OC(C(=O)Nc1cc(C(F)(F)F)ccc1Cl)c1ccccc1 (stereo not drawn)	19*	3	3	0	-4	-6
Cc1ccc(S(=O)(=O)N2[C@@H](c3ccc(Cl)cc3)C(C(=O)O)=CC[C@H]2c2ccc(C(C)C)cc2)cc1	2	-2	7	-9	-8	14

Assay outcomes: PubChem BioAssay, several laboratories
